The text below walks through data of ChEMBL document CHEMBL4152320, “Discovery and development of novel salicylate synthase (MbtI) furanic inhibitors as antitubercular agents” (Eur J Med Chem, 2018).

Experiment [1] deals with Mycobacterium tuberculosis. The experiment is described as follows: Inhibition of Mycobacterium tuberculosis salicylate synthase expressed in Escherichia coli BL21(DE3) assessed as residual activity at 100 uM using chorismic acid as substrate in presence of NADH by l-lactic dehydrogenase enzyme coupled assay relative to control.
A short description of experiment [2]: Inhibition of Mycobacterium tuberculosis salicylate synthase expressed in Escherichia coli BL21(DE3) using chorismic acid as substrate in presence of NADH by l-lactic dehydrogenase enzyme coupled assay. In a few lines: (§1)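 IC50 at subsaturating chorismic acid (50 µM) via LDH-coupled NADH assay, 37 °C, 50 mM HEPES pH 8.0, 10 mM MgCl2, 10-20 µM MbtI; activity at varied inhibitor fitted to A[I] = A[0]×(1−[I]/([I]+IC50)). Aggregation controls run with BSA or Triton X-100 added (line 8 BSA, line 11 Triton).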

Experiment [3] relates to Mycobacterium tuberculosis. The experiment is described as follows: Inhibition of Mycobacterium tuberculosis salicylate synthase expressed in Escherichia coli BL21(DE3) using chorismic acid as substrate in presence of Triton-X-100 by l-lactic dehydrogenase enzyme coupled assay. The procedure, abridged:
as §1

In experiment [4] the test system is Mycobacterium tuberculosis. The experiment is described as follows: Antimycobacterial activity against Mycobacterium tuberculosis H37Rv. The class given is functional. In a few lines: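 MIC99 vs M. tuberculosis H37Rv on solid medium. Single colony grown in 7H9 + 10% OADC at 37 °C to exponential phase (~10^8 CFU/mL), diluted to ~10^6 CFU/mL, about 1 µL streaked onto plates with two-fold serial compound dilutions; MIC = lowest concentration inhibiting growth; triplicate.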

Experiment [5] relates to Mycobacterium tuberculosis. The experiment is described as follows: Inhibition of Mycobacterium tuberculosis salicylate synthase expressed in Escherichia coli BL21(DE3) using chorismic acid as substrate in presence of DTT by l-lactic dehydrogenase enzyme coupled assay. In a few lines:
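IC50 with 100 µM DTT present, to probe cysteine reactivity; LDH-coupled assay at 37 °C with 50 µM chorismic acid, 50 mM HEPES pH 8.0, 0.2 mM NADH, 10 mM MgCl2, 10-20 µM MbtI; fitted to single-site IC50 equation.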

Experiment [6] is described as follows: Competitive inhibition of Mycobacterium tuberculosis salicylate synthase expressed in Escherichia coli BL21(DE3) using varying levels of chorismic acid as substrate in presence of NADH by l-lactic dehydrogenase enzyme coupled assay. In a few lines: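 Ki by competitive-inhibition fit of MbtI activity across varied CHA (10-500 µM range used for kinetics) and inhibitor levels (0, 5, 10, 20, 50, 100 µM). Coupled lactate dehydrogenase assay at 37 °C: 50 mM HEPES pH 8.0, 0.2 mM NADH, 10 mM MgCl2, 3 U LDH, 10-20 µM MbtI; reactions started with CHA; triplicate.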

The test system of experiment [7] is Mycobacterium tuberculosis. The experiment is described as follows: Inhibition of Mycobacterium tuberculosis salicylate synthase expressed in Escherichia coli BL21(DE3) using chorismic acid as substrate in presence of BSA by l-lactic dehydrogenase enzyme coupled assay. In a few lines:
as §1

Values after ≈ are worked out from the molar mass of the structure shown. Active and inactive are the calls of the source. The rule behind the calls is not given here.

In the case of `O=C(O)c1ccc(-c2ccc(C(F)(F)F)cc2)o1`, in experiment [1], the Activity was determined as 66.3%.

Consider `O=C(O)c1ccc(-c2ccccc2[N+](=O)[O-])o1`, for which, in experiment [1], the Activity was found to be 55.1%.

`O=C(O)c1ccc(-c2ccc3nonc3c2)o1`: in experiment [1], the Activity worked out at 46.8%.

For `O=C(O)c1ccc(-c2ccc(C(=O)O)o2)cc1`, in experiment [1], the Activity stood at 92.4%.

On to `O=C(O)c1ccc(-c2ccc(O)cc2)o1`, for which the Activity in experiment [1] turned out to be 96.3%.

With `O=C(O)c1ccc(-c2ccc(-c3nn[nH]n3)cc2)o1`, in experiment [1], the Activity was 104%.

Usually IC50 stands for the concentration at which inhibition is half-maximal. Take `C/C=C(\Oc1cccc(C(=O)O)c1O)C(=O)O`: the 50% inhibitory concentration (IC50) in experiment [2] was 11.6 µM.

As to `O=C(O)c1ccc(-c2ccncc2)o1`, the Activity in experiment [1] was found to be 45%.

Regarding `COC(=O)c1ccc(-c2ccc([N+](=O)[O-])cc2)o1`, the Activity in experiment [1] was determined as 71.1%.

A word on the MIC99: it is the lowest concentration that inhibits either 99% of growth or 99% of the strains tested, depending on the study. The Ki is a measure of affinity in units of concentration, obtained from inhibition or displacement. Turning to `O=C(O)c1ccc(-c2ccc([N+](=O)[O-])cc2)o1`, the inhibition entry in experiment [3], in experiment [5] and in experiment [7] was “Active” each time. The MIC99 in experiment [4] turned out to be 156 µM (≈ 36.4 µg/mL). For the same compound, the Activity in experiment [1] worked out at 18.2%. The Ki in experiment [6] was determined as 5.3 µM.

As for `O=C(O)c1ccc(-c2cccc([N+](=O)[O-])c2)o1`, in experiment [1], the Activity amounted to 50.2%.

Consider `O=C(O)c1cccc(-c2ccc([N+](=O)[O-])cc2)c1`, for which, in experiment [1], the Activity came out at 36.8%.

In the case of `N#Cc1ccc(-c2ccc(C(=O)O)o2)cc1`, the Activity in experiment [1] came out at 126%.

With `O=C(O)c1ccc(-c2ccc([N+](=O)[O-])cc2Cl)o1`, the half-maximal inhibitory concentration (IC50) in experiment [2] was found to be 21.1 µM. For the same compound, the Activity in experiment [1] was determined as 21.3%.

In the case of `NS(=O)(=O)c1ccc(-c2ccc(C(=O)O)o2)cc1`, the Activity in experiment [1] was 84.6%.

For `COc1ccc(C(=O)O)cc1OCc1ccncc1`, the Activity in experiment [1] is 104%.

For `O=C(O)c1ccc(-c2ccccc2Cl)o1`, the Activity in experiment [1] worked out at 92.4%.

In the case of `Cc1cc(C(=O)O)c2ccc(F)cc2n1`, the Activity in experiment [1] worked out at 101%.

Turning to `O=C(O)c1ccc(-c2ccc3c(c2)COC3=O)o1`, the Activity in experiment [1] was 58%.

Regarding `Cc1nc(C(C)NC(=O)c2ccoc2)sc1C(=O)O` (stereo unspecified), in experiment [1], the Activity came to 109%.

In the case of `O=C(O)c1ccc(-c2ccccc2)o1`, the Activity in experiment [1] worked out at 102%.

Take `O=C(O)c1ccc([N+](=O)[O-])cc1Cl`: the Activity in experiment [1] came out at 89.3%.

With `CS(=O)(=O)c1ccc(-c2ccc(C(=O)O)o2)cc1`, the Activity in experiment [1] is 98.5%.

For the compound `COc1ccc([N+](=O)[O-])cc1S(=O)(=O)Nc1cccc(C(=O)O)c1`, the half-inhibitory concentration (IC50) in experiment [2] amounted to 77.6 µM. Besides, the Activity in experiment [1] was 38.4%.
